Source: ChEMBL document CHEMBL5625169, “Development of novel PEX5-PEX14 protein-protein interaction (PPI) inhibitors based on an oxopiperazine template” (Eur J Med Chem, 2023)
pEC50, pKd, pKi: −log10 of the molar value.

Key:
[1] = target: CREB-binding protein/Histone acetyltransferase p300 (Homo sapiens, UniProt Q09472+Q92793); assay: Binding affinity to p300-CBP (unknown origin) protein protein interaction assessed as dissociation constant by tryptophan fluorescence assay
[2] = system: HepG2; assay: Cytotoxicity against human HepG2 cells assessed as reduction in cell viability incubated for 66 hrs by resazurin staining based analysis; format: functional; conditions: HepG2, 66 h
Outline: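 HepG2 cells seeded at 5000 per well and grown overnight at 37 °C, 5% CO2. Compounds tested in triplicate at 100 to 3.125 µM (twofold dilutions); hygromycin B as cytotoxic control. After 66 h, resazurin added and plates incubated a further 6 h. Fluorescence background-subtracted and normalised to untreated cells; EC50 from sigmoidal dose-response fit.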

[3] = Selectivity index, ratio of EC50 for cytotoxicity against human HepG2 cells assessed as reduction in cell viability to EC50 for antitrypanosomal activity against blood stream form of Trypanosoma brucei Lister 427 MITat 1.2 assessed as parasite growth inhibition; format: toxicity, cell-based; conditions: read-out: Ratio EC50
Outline: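 Ratio of HepG2 EC50 (µM) to T. b. brucei EC50. Parasites: bloodstream form, 2×10^3/mL, 66 h plus resazurin to 72 h, quadruplicate.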

[4] = system: Trypanosoma brucei; assay: Antitrypanosomal activity against blood stream form of Trypanosoma brucei Lister 427 MITat 1.2 assessed as parasite growth inhibition incubated for 66 hrs by resazurin dye based assay; format: functional, organism-based; conditions: Lister 427 MITat 1.2, 66 h
Outline: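 Bloodstream-form Lister 427 (MITat 1.2) parasites maintained in HMI-11 with 10% FBS at 37 °C, 5% CO2. Twofold serial dilutions, 10 per row, in quadruplicate. Final 2×10^3 parasites/mL, 66 h, then resazurin added and incubated to 72 h. Fluorescence read at ex 530/em 585 nm, background subtracted, untreated wells taken as 100% survival. EC50 from sigmoidal dose-response fit.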

[5] = Inhibition of Trypanosoma brucei biotinylated PEX5 /N-terminal His-tagged PEX14 (19 to 84 residues) protein-protein interaction expressed in Escherichia coli BL21 assessed as inhibition constant by AlphaScreen assay
Outline: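 TbPEX14 N-terminal domain (aa 19–84) expressed from pETM-11 in E. coli BL21, Ni-NTA then gel filtration in PBS. AlphaScreen competition with serial inhibitor dilution, other components held constant, quadruplicate. Ki = EC50/(1+[LT]/KdL*T), apparent Kd measured for each condition.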

[6] = target: Tumour suppressor p53/oncoprotein Mdm2 (Homo sapiens, UniProt P04637+Q00987); assay: Binding affinity to MDM2-p53 (unknown origin) protein protein interaction assessed as dissociation constant by fluorescence polarization assay
Chain of Tumour suppressor p53/oncoprotein Mdm2 (P04637 whole entry): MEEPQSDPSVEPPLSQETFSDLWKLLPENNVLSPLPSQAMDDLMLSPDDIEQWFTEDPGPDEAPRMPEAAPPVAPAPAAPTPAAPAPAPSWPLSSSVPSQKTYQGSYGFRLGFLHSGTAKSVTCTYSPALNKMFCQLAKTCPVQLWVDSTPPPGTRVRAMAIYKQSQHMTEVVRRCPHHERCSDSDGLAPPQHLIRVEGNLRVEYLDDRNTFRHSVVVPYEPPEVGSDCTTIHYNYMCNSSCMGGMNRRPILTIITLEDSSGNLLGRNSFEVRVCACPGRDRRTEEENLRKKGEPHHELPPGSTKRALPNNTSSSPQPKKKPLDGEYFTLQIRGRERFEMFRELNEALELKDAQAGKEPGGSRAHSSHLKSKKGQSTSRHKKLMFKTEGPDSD
Chain of Tumour suppressor p53/oncoprotein Mdm2 (Q00987 whole entry): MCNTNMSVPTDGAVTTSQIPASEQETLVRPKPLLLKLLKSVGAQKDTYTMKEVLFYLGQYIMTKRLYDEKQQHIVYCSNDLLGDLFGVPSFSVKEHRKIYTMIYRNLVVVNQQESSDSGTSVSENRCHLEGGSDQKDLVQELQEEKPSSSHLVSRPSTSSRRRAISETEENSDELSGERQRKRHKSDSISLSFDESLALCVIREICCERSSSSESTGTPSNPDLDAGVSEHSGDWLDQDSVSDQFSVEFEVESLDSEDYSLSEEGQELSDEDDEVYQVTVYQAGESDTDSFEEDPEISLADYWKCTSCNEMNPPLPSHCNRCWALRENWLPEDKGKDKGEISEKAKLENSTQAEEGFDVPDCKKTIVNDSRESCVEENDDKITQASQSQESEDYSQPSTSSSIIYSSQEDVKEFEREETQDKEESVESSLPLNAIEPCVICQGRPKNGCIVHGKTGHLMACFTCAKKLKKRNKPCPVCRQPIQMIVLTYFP

Row | Kd [1] | pEC50 [4] | pKd [6] | SMILES | pEC50 [2] | selectivity ratio [3] | pKi [5]
1 | 0.53 µM |  |  | CC(C)C[C@@H]1NCCN([C@@H](CC(C)C)C(=O)N2CCN([C@@H](CCC(N)=O)C(N)=O)C(=O)[C@@H]2C)C1=O |  |  | 
2 |  | 5.00 |  | COC(=O)[C@H](Cc1c[nH]c2ccccc12)N1CC(=O)N[C@H](C(=O)NCc2cccc3ccccc23)C1 | 4.48 | 3.2 | 4.11
3 |  | 4.54 |  | COC(=O)[C@H](Cc1ccccc1)N1CC(=O)N[C@@H](Cc2c[nH]c3ccccc23)C1=O | 4.62 | < 1 | < 3.00
4 |  | 4.37 |  | COC(=O)[C@H](Cc1ccccc1)N1CCN[C@@H](Cc2c[nH]c3ccccc23)C1=O | < 4.00 | > 2.3 | 3.58
5 |  | 5.30 |  | COC(=O)[C@H](Cc1c[nH]c2ccccc12)N1CC(=O)N[C@@H](Cc2c[nH]c3ccccc23)C1 | 4.77 | 3.6 | 4.57
6 |  | 4.52 |  | COC(=O)[C@H](Cc1c[nH]c2ccccc12)N1CCN[C@@H](Cc2c[nH]c3ccccc23)C1=O | < 4.00 | > 3.4 | 3.88
7 |  | < 4.00 |  | COC(=O)[C@H](Cc1c[nH]c2ccccc12)N1CC(=O)N[C@H](C(=O)NCc2ccccc2)C1 | < 4.00 |  | 3.31
8 |  | 4.54 |  | COC(=O)[C@H](Cc1c[nH]c2ccccc12)N1C[C@H](Cc2c[nH]c3ccccc23)NC(=O)C1=O | < 4.00 | > 3.4 | 4.12
9 |  | < 4.00 |  | NC(=O)[C@H](Cc1c[nH]c2ccccc12)N1CCN[C@@H](Cc2c[nH]c3ccccc23)C1=O | < 4.00 |  | 3.54
10 |  | < 4.00 |  | O=C1CN(C(=O)Cc2c[nH]c3ccccc23)C[C@H](Cc2c[nH]c3ccccc23)N1 | < 4.00 |  | 3.71
11 |  | 4.89 |  | COC(=O)[C@H](Cc1ccccc1)N1CC(=O)N[C@@H](Cc2c[nH]c3ccccc23)C1 | 4.25 | 4.3 | 4.14
12 |  | < 4.00 |  | COC(=O)[C@H](Cc1c[nH]c2ccccc12)N1CCN(C(C)=O)[C@@H](Cc2c[nH]c3ccccc23)C1=O | < 4.00 |  | 3.27
13 |  | 4.89 |  | CC(=O)OC[C@H](Cc1c[nH]c2ccccc12)N1CC(=O)N[C@@H](Cc2c[nH]c3ccccc23)C1 | 4.54 | 1.8 | 4.24
14 |  | 5.30 |  | COC(=O)[C@H](Cc1c[nH]c2ccccc12)N1CCCN[C@@H](Cc2c[nH]c3ccccc23)C1=O | 4.68 | 4.2 | 4.28
15 |  |  | 5.54 | CC(C)C[C@@H](C(N)=O)N1CCN(C(=O)[C@H](Cc2c[nH]c3ccccc23)N2CCN[C@@H](Cc3ccccc3)C2=O)[C@@H](Cc2ccccc2)C1=O |  |  | 
16 |  | < 4.00 |  | NC(=O)[C@H](Cc1ccccc1)N1CC(=O)N[C@@H](Cc2c[nH]c3ccccc23)C1=O | < 4.00 |  | < 3.00

Row | SMILES | Kd [1] | pEC50 [4] | pKd [6] | pEC50 [2] | selectivity ratio [3] | pKi [5]
17 | O=C1CN(CCc2c[nH]c3ccccc23)C[C@H](Cc2c[nH]c3ccccc23)N1 |  | 5.15 |  | 4.92 | 1.7 | 4.39
18 | O=C1CN([C@H](CO)Cc2c[nH]c3ccccc23)C[C@H](Cc2c[nH]c3ccccc23)N1 |  | 4.85 |  | 4.62 | 1.7 | 4.32
